Assay results from different studies.
Target: Serine/threonine-protein kinase SIK1 (SIK1, Homo sapiens, UniProt P57059)

Compound	test	system	setting	endpoint	value
O=C(Nc1cnn(-c2csc(C(=O)NC3COC3)c2)c1)Nc1c(F)cccc1Cl	enzyme activity, inhibitor	–	5 µM	remaining activity	98.3%
CN(CCCC(F)(F)F)c1nccc(-c2cnn3ncccc23)n1	binding	–	1 µM	remaining binding	100%
Cc1ccc(Nc2nccc(N(C)c3ccc4c(C)n(C)nc4c3)n2)cc1S(N)(=O)=O	enzyme activity, inhibitor	–	0.3 µM	inhibition	13%
CCN1CCN(Cc2ccc(NC(=O)c3ccc(C)c(Oc4ccnc5[nH]ccc45)c3)cc2C(F)(F)F)CC1	target engagement in cells, inhibitor, chemoproteomics	Huh-7	1 µM	inhibition	-51.3%
CN(c1nccc(-c2cnn3ncccc23)n1)C1CC1	binding	–	1 µM	remaining binding	100%
CC(C)(O)[C@H]1CC[C@H](Nc2ccc3ncc(-c4cccc(C(F)(F)F)c4)n3n2)CC1	enzyme activity, inhibitor	–	1 µM	remaining activity	62.8%
Cc1cc(NC(=O)c2cccc3cc(-c4cccc5[nH]nc(N)c45)ccc23)ccc1F	enzyme activity, inhibitor	–	0.1 µM	activity vs control	103%
Cc1cnc(NC2CCOCC2)nc1-n1cnc(C(=O)NC(CN)c2cc(F)cc(Cl)c2)c1 (centres unmarked)	enzyme activity, inhibitor, radiometric	–	1 µM	remaining activity	109%
Cc1cnn2ncc(-c3ccnc(N(C)C)n3)c2c1	binding	–	1 µM	remaining binding	100%
O=C(Nc1cnn(-c2csc(C(=O)NC3COC3)c2)c1)Nc1ccccc1Cl	enzyme activity, inhibitor	–	5 µM	remaining activity	102%
CC(C)(C)c1nc(-c2cccc(NS(=O)(=O)c3c(F)cccc3F)c2F)c(-c2ccnc(N)n2)s1	enzyme activity, inhibitor, radiometric	–	1 µM	remaining activity	98%
Cc1ccc(C(=O)Nc2ccc(CN3CCN(C)CC3)c(C(F)(F)F)c2)cc1C#Cc1cnc2cccnn12	enzyme activity, inhibitor	–	23.5 nM	remaining activity	57%
CC(C)(C)c1nc2c(s1)c1nc(N)ncc1c1ccc(NS(=O)(=O)c3c(F)cccc3F)c(F)c12	enzyme activity, inhibitor, radiometric	–	1 µM	remaining activity	90%
COc1cc(Cl)c(C(=O)N[C@@H](CN[C@H]2CC[C@@H](N)CC2)Cc2ccc(C#N)cc2)cc1-c1ccc(CN[C@H](C)c2ccc(C)cc2)o1	enzyme activity, inhibitor	–	1 µM	remaining activity	97%
